In the library only some 2.3% were active in any assay of this set; here they are far more common.
MEKK2 WT-MEK5: raises or lowers MEK5 binding to wildtype human MEKK2 PB1 domain | Q9Y2U5 | bead flow cytometry, Alexa488-MEK5 binding to MEKK2 WT; actives lie on both sides | binding response (% of control), % at 10 µM | actives 1.1% (n = 290,000); in the data active means binding response below about 67% or above about 130%
ABCG2 inh: blocks JC-1 efflux by human ABCG2 transporter; Q9UNQ0; IgMXP3 cells, flow cytometry; inhibition, % at 6.6 µM; actives 0.1% (n = 190,000);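 active means inhibition above 80%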;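 further: 0% = DMSO and 100% = nicardipine control wells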
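System: two drug-resistant human cell lines, ABCG2 and ABCB1; controls: nicardipine high and DMSO low controls; times: 10 min exposure at 25 °C with rotation, no wash; detection: flow cytometry of retained JC-1 fluorescence; read-out basis: percent efflux inhibition, scaled nicardipine 100% to DMSO 0%; doses: one concentration, 6.6 µM final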
MEKK3 PB1 HTS: modulators (inhibitors or enhancers) of MEK5 binding to human MEKK3 PB1 domain | Q99759 | bead-based flow cytometry, Alexa488-MEK5 binding to MEKK3; actives lie on both sides; 0 = blocked by unlabeled MEK5, 100 = vehicle | binding response (% of control), % at 10 µM | actives 1.4% (n = 290,000) | AID 1529;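 active means binding response more than 3 SD above or below the average of its plate-row segment, actives on both sides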;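 further: Alexa488 bead fluorescence after subtracting the streptavidin-only scavenger bead signal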
ABCB1 inh: inhibitors of human ABCB1 transporter, ABCG2 counter-screen; actives 0.067% (n = 190,000); CCRF-Adr cells, JC-1 efflux, flow cytometry; inhibition, % at 6.6 µM; in the data active means inhibition above about 40%;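 further: 0% = vehicle and 100% = reference inhibitor; higher value means more JC-1 retained so stronger ABCB1 efflux block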
Target sequence (P08183 whole entry, looked up): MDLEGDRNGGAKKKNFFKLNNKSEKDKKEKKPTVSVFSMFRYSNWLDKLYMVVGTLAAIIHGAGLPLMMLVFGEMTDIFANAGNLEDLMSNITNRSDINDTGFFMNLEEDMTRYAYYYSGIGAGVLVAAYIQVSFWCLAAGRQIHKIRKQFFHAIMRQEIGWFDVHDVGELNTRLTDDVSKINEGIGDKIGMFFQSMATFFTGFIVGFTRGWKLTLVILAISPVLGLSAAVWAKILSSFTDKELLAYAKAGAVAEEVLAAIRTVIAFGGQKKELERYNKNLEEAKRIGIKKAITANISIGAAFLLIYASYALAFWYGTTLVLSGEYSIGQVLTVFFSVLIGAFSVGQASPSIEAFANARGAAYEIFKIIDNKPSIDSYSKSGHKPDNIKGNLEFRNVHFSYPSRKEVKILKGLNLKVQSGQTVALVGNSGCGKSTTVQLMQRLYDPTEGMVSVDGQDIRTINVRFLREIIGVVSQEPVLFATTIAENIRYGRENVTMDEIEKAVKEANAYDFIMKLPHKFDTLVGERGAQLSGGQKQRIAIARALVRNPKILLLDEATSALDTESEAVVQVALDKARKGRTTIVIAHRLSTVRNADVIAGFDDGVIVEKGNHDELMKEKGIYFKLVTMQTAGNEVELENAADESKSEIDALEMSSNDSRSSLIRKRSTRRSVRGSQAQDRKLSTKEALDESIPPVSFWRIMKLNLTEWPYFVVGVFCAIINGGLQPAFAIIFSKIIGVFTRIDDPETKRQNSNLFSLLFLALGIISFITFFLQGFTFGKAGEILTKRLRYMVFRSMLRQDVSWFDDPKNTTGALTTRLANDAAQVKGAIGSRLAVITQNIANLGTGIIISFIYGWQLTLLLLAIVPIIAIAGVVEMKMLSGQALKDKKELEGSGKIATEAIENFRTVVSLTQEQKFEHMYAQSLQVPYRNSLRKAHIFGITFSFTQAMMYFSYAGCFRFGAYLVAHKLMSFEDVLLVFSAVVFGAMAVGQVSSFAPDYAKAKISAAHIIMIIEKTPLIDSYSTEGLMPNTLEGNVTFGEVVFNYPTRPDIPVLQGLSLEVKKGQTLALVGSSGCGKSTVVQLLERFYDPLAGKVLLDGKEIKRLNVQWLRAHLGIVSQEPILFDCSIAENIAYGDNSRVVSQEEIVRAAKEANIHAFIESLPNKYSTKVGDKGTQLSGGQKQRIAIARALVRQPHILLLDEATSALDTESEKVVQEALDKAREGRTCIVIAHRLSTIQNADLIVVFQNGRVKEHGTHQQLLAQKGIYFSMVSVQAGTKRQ
MEKK2 mut-MEK5: signal of MEK5 binding to mutant human MEKK2 PB1 domain | bead flow cytometry, Alexa488-MEK5 binding to MEKK2 mutant | AID 1530 | percent response, % at 10 µM | actives 0.35% (n = 290,000); in the data active means percent response above about 24%, passing the limit was not always enough
MEKK2wt confirm: raises or lowers MEK5 binding to wildtype human MEKK2, retest | shares compounds with MEKK3 PB1 HTS | bead flow cytometry, Alexa488-MEK5 binding to MEKK2 WT; actives lie on both sides | actives 2.4% (n = 5,900) | binding response (% of control), % at 10 µM | AID 1892; in the data active means binding response below about 16% or above about 210%; inactive means in between
MEKK2mut-MEK5: signal of MEK5 binding to mutant human MEKK2, retest; shares compounds with MEKK3 PB1 HTS; bead flow cytometry, Alexa488-MEK5 binding to MEKK2 mutant; percent response, % at 10 µM; actives 2% (n = 5,900); AID 1893; in the data active means percent response mostly above about 71%, no sharp cut-off; inactive means mostly below about 38%;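 further: higher means compound restores mutant binding toward wildtype level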
MEKK3-MEK5 inh: confirmation of inhibitors of MEK5 binding to human MEKK3 | shares compounds with MEKK3 PB1 HTS | bead flow cytometry, Alexa488-MEK5 binding to MEKK3; stronger effect = lower value | binding response (% of control), % at 10 µM | actives 1.8% (n = 5,900) | AID 1894;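 active means binding response below 72% of control, or above a set upper limit, though filed actives all read lower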;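 further: 100% = DMSO only wells and 0% = binding blocked by excess unlabeled MEK5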
* hit, by the source's call; x = no result shown; [ ] = remark or other dose.

SMILES	MEKK2 WT-MEK5	ABCG2 inh	MEKK3 PB1 HTS	ABCB1 inh	MEKK2 mut-MEK5	MEKK2wt confirm	MEKK2mut-MEK5	MEKK3-MEK5 inh
O=C(Nc1cc([N+](=O)[O-])ccc1C(=O)NCCN1CCOCC1)c1ccccc1	112	x	107	x	9	x	x	x
Cc1ccc(NC(=O)c2snc3ccc(Cl)cc23)cc1C	102	4	131*	0	-1	100	-3	98
CSc1cccc(CN2CCC(Oc3ccc(C(=O)N4CCCCC4)cc3)CC2)c1	115	x	108	x	14	x	x	x
Cc1nn2c(NCCCN(C)C)c3c(nc2c1-c1ccccc1)CCCC3	75	x	65	x	-13	x	x	x
CCOc1cccc(C2/C(=C(/O)c3ccc4c(c3)CC(C)O4)C(=O)C(=O)N2Cc2ccncc2)c1 (configuration not stated)	104	x	101	x	1	x	x	x
COc1ccc(-c2ccnc(SCC(=O)N3CCN(c4ccccc4)CC3)n2)cc1	121	x	137*	x	28	105	2	104
O=C(COC(=O)c1ccccc1C(=O)c1ccc(Cl)cc1)NCc1ccccc1	124	25	103	2	21	x	x	x
Cc1nn2c(C(F)(F)F)c3c(nc2c1-c1ccccc1)CCC3	x	3	1.0*[inhibitor]	1	-35	103	5	104
COC1CCN(Cc2cn(Cc3ccccc3)nc2-c2cc3ccccc3o2)CC1	140*	-1	85	1	24	120	2	98
CCOC(=O)c1c(NC(=S)Nc2ccc(Cl)cc2)sc2c1CCN(C)C2	81	-6	118	-2	-1	x	x	x
CN(C)CCCN(C(=O)CCc1ccccc1)c1nc2ccc(Cl)cc2s1	164*	3	114	1	43	184	51	111
CCOC(=O)c1cnn(CCOC(=O)C2CC2)c1NC(=O)C1CC1	102	4	103	1	9	x	x	x
CCCN(CC(=O)Nc1cccc(Br)c1)CC(=O)Nc1ccc(F)c(F)c1F	154*	18	101	1	31	103	-3	101
C=CCn1c(N)cc(=O)nc1SCC(=O)Nc1ccc(C(=O)OCC)cc1	104	x	106	x	7	x	x	x
C[C@H](NC(=O)c1nc[nH]c1C(=O)NC1CCN(C(=O)OC(C)(C)C)CC1)C(=O)OC(C)(C)C	-5.0*[inhibitor]	5	1.0*[inhibitor]	11	-44	101	-2	99
CN(C)CCCN1c2ccccc2CCc2ccc(Cl)cc21	148*	12	77	2	13	131	12	106
CCNc1ccc(C(=O)N/N=C/c2c(C)nn(-c3ccccc3)c2N2CCCC2)cc1[N+](=O)[O-]	107	5	138*	1	1	101	0	102
Cn1c(=O)oc2cc(S(=O)(=O)NCc3ccccc3)ccc21	98	2	98	1	1	x	x	x
CC(=O)N1CC(=O)N(Cc2ccccc2)/C(=C/c2ccccc2)C1=O	118	3	132*	1	4	97	-4	100
CC(C)Oc1ccc(CN=C(N)N=C(N)N)cc1Cl	116	0	105	0	23	x	x	x
O=C(Nn1c(O)c(C=C2N=c3ccccc3=N2)sc1=S)c1cccc(Cl)c1	49*[inhibitor]	1	79	0	-4	63	-21	95
COc1cccc(NC(=O)c2ccc(NCCCN3CC(C)CC(C)C3)c([N+](=O)[O-])c2)c1 (configuration not stated)	139*	11	111	1	19	147	16	109
Cc1ccccc1CN1C(=O)c2ccccc2Sc2ccc(C(=O)NCCN3CCOCC3)cc21	110	x	106	x	4	x	x	x
O=C(NCc1ccc(Cl)cc1)C(=O)NCC1OCCN1C(=O)c1cccs1 (configuration not stated)	111	-1	153*	0	1	102	3	99
CCN1CCN(CCCNC(=O)c2cc3c(s2)-c2ccccc2OC3)CC1	111	x	102	x	3	x	x	x
SMILES	MEKK2 WT-MEK5	ABCG2 inh	MEKK3 PB1 HTS	ABCB1 inh	MEKK2 mut-MEK5	MEKK2wt confirm	MEKK2mut-MEK5	MEKK3-MEK5 inh
O=C(N/N=C1/CC2C=CCC12)c1cccs1 (configuration not stated)	103	x	99	x	1	x	x	x
CC(C)N(CCNCC(O)COc1ccc(C(C)(C)c2ccccc2)cc1)C(C)C (configuration not stated)	172*	1	109	1	29	146	33	105
Cc1ccc(C)c(Cn2nnc3c(=O)[nH]c(C4CCCN(S(=O)(=O)Cc5ccccc5)C4)nc32)c1 (configuration not stated)	92	x	96	x	-6	x	x	x
N#C/C(=C\c1ccc(Sc2nc3ccccc3[nH]2)o1)c1ccccc1	101	2	107	1	7	x	x	x
COc1ccc(NC(=O)C2CCN(c3nc(C)cc(C)n3)CC2)cc1	2.0*[inhibitor]	4	2.0*[inhibitor]	1	-1	102	-4	99
Cn1cc(CN2CCN(c3ccccc3)CC2)c2ccccc21	92	0	73*[inhibitor]	2	-9	112	10	108
CN1CCN(C2=Cc3ccccc3Sc3cc(F)c(F)cc32)CC1	123	8	107	3	10	x	x	x
CCOC(=O)CNc1nc(Cl)nc(NC(C)(C)C)n1	119	0	130*	0	2	102	0	96
COc1ccc(/C=N/NC(=O)CCn2nc(C)cc2C)cc1	112	x	133*	x	30	96	-3	98
